Read-outs that look alike come from different tables or passages of the source.
Tests used:
[1] = test system: opioid receptors; details: in vitro assays; ref Horie et al., 2005; cited from earlier work
[2] = at equi-antinociceptive doses; ref Matsumoto et al., 2006; cited from earlier work
[3] = Stability of 7-OHMG in rat plasma QC samples; assay type: in vitro ADME; details: for Concentration measured: n=6
[4] = test system: mice; details: ref Matsumoto et al., 2005, cited from earlier work
[5] = test system: μ-opioid receptors; details: ref Matsumoto et al., 2004, 2006; cited from earlier work
[6] = Intravenous pharmacokinetic study in rats; assay type: in vivo; details: 4 mg/kg IV bolus, male Sprague Dawley rats, n=6, mean ± SD
Outline: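 Male rats 240-250 g, housed 48 h, fasted 12 h predose and 4 h postdose, water free. Dosed via jugular vein cannula, 30 s bolus in 10% PEG 400 in water, prepared same day. Chloroform liquid-liquid extraction with tryptoline internal standard. Noncompartmental analysis.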

[7] = test system: opioid receptors; details: pharmacological experiments; ref Watanabe et al., 1997; cited from earlier work
[8] = rat plasma, long term 30 days at -20 °C, spiked 20 ng/mL
[9] = rat plasma, long term 30 days at -20 °C, spiked 600 ng/mL
[10] = rat plasma, long term 30 days at -20 °C, spiked 3200 ng/mL
[11] = rat plasma, short term 12 hr at 25 °C, spiked 20 ng/mL
[12] = rat plasma, short term 12 hr at 25 °C, spiked 600 ng/mL
[13] = rat plasma, short term 12 hr at 25 °C, spiked 3200 ng/mL
[14] = rat plasma, three freeze thaw cycles, spiked 20 ng/mL
[15] = rat plasma, three freeze thaw cycles, spiked 600 ng/mL
[16] = rat plasma, three freeze thaw cycles, spiked 3200 ng/mL
[17] = reconstituted plasma extract, auto sampler 12 hr at 25 °C, spiked 20 ng/mL
[18] = reconstituted plasma extract, auto sampler 12 hr at 25 °C, spiked 600 ng/mL

CC[C@@H]1CN2CC[C@@]3(O)C(=Nc4cccc(OC)c43)[C@@H]2C[C@@H]1/C(=C\OC)C(=O)OC [7-OHMG, 7-hydroxymitragynine]
Opioid agonistic effect among constituents of Mitragyna speciosa [1]: most potent effect | Times less constipating than morphine [2]: 4.9-6.4 times | Short-term stability in plasma ([3]; 12 h at room temperature): stable | Auto-sampler stability of reconstituted samples ([3]; 12 h in auto-sampler at 25 °C): stable | Long-term stability in plasma ([3]; 30 days at -20 °C): stable | Accuracy (measured vs spiked concentration) [3, 8]: 98% | Concentration measured [3, 8]: 19.6 ± 0.8 ng/mL | Accuracy (measured vs spiked concentration) [3, 9]: 101.7% | Concentration measured [3, 9]: 610.4 ± 28.8 ng/mL | Accuracy (measured vs spiked concentration) [3, 10]: 95.6% | Concentration measured [3, 10]: 3058.2 ± 320.4 ng/mL | Accuracy (measured vs spiked concentration) [3, 11]: 101.5% | Concentration measured [3, 11]: 20.3 ± 1.3 ng/mL | Accuracy (measured vs spiked concentration) [3, 12]: 108.8% | Concentration measured [3, 12]: 652.7 ± 17.8 ng/mL | Accuracy (measured vs spiked concentration) [3, 13]: 102.8% | Concentration measured [3, 13]: 3289.4 ± 197.2 ng/mL | Accuracy (measured vs spiked concentration) [3, 14]: 102% | Concentration measured [3, 14]: 20.4 ± 0.3 ng/mL | Accuracy (measured vs spiked concentration) [3, 15]: 105.2% | Concentration measured [3, 15]: 631.3 ± 40.2 ng/mL | Accuracy (measured vs spiked concentration) [3, 16]: 103.5% | Concentration measured [3, 16]: 3312.5 ± 163.5 ng/mL | Accuracy (measured vs spiked concentration) [3, 17]: 95.5% | Concentration measured [3, 17]: 19.1 ± 0.7 ng/mL | Accuracy (measured vs spiked concentration) [3, 18]: 94.7% | Concentration measured [3, 18]: 568.3 ± 43.9 ng/mL | Accuracy (measured vs spiked concentration) ([3]; reconstituted plasma extract, auto sampler 12 hr at 25 °C, spiked 3200 ng/mL): 99.8% | Freeze-thaw stability in plasma ([3]; three freeze-thaw cycles, stored at -20 °C and thawed to room temperature): stable | Place preference ([4]; 1 mg/kg dose): slight place preference | Place preference ([4]; 2 mg/kg dose): strong place preference | Affinity for μ- versus δ- and κ-opioid receptors [5]: higher affinity for μ-opioid receptors relative to the δ- and κ- receptors | AUC0→∞ [6]: 98.3 ± 32.1 µg·min/mL | CL [6]: 44.2 ± 14.8 mL/min/kg | Cmax [6]: 3000 ± 300 ng/mL | MRT [6]: 70.9 ± 10.0 min | T1/2 [6]: 22.9 ± 3.6 min | Vd [6]: 1.5958 ± 0.5863 L/kg

mitragynine
Effect on opioid receptors [7]: agonistic effects on opioid receptors
